Consider two molecules from ChEMBL document CHEMBL3232847, “Discovery of 6-phenylpyrimido[4,5-b][1,4]oxazines as potent and selective acyl CoA:diacylglycerol acyltransferase 1 (DGAT1) inhibitors with in vivo efficacy in rodents” (J Med Chem, 2014).

The target in one data set is Cytochrome P450 2D6 (Homo sapiens, UniProt P10635). As to the kind of experiment: Inhibition of CYP2D6 (unknown origin) at 10 uM. Type of data set: ADME.
Data set [1] can be described thus: Clearance in cynomolgus monkey at 0.5 mg/kg, iv. Type of data set: ADME, organism-based, Macaca fascicularis. Also on record: dose 0.5 mg/kg, route intravenous. As to conditions: in vivo.
Another data set addresses Cytochrome P450 3A4 (Homo sapiens, UniProt P08684). Description: Inhibition of CYP3A4 (unknown origin) at 10 uM. Type of data set: ADME.
The subject of data set [2] is Cynomolgus monkey. As to the kind of experiment: Toxicity in cynomolgus monkey assessed as elevation of change in histopathological parameters at 10 to 30 mg/kg/day, po qd by 21-day multiple-dose toxicity study relative to control. Type of data set: organism-based, Macaca fascicularis. Also on record: route oral. As to conditions: in vivo. The method, boiled down:
(§1)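 Cynomolgus monkeys were dosed po once daily at 10 and 30 mg/kg for 21 days. ALT and AST levels, QTc intervals, and clinical and histopathological findings were assessed, and plasma AUC was recorded for each dose.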

The nature of data set [3]: Volume of distribution at steady state in Sprague-Dawley rat at 0.7 mg/kg, iv. It counts as ADME, organism-based. Also on record: dose 0.7 mg/kg, route intravenous. Particulars: in vivo, read-out: Vdss.
Data set [4] concerns Mus musculus. As to the kind of experiment: Reduction in plasma triglyceride level in po dosed C57BL/6J mouse compound treated 30 mins prior to olive oil administration measured 3 hrs post olive oil administration relative to vehicle-treated control. Type of data set: functional, organism-based. The method, boiled down: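 Animals received vehicle or compound by oral gavage, then olive oil (5 mL/kg) by oral gavage 30 min later. Plasma triglycerides were measured before dosing and 3 h after the oil. The read-out was the change in TG from pre-dose, compared with vehicle-treated animals.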

The target of another data set is Cytochrome P450 2C9 (Homo sapiens, UniProt P11712). Description: Inhibition of CYP2C9 (unknown origin) at 10 uM. It counts as ADME.
Cytochrome P450 2C9, sequence (P11712 whole entry): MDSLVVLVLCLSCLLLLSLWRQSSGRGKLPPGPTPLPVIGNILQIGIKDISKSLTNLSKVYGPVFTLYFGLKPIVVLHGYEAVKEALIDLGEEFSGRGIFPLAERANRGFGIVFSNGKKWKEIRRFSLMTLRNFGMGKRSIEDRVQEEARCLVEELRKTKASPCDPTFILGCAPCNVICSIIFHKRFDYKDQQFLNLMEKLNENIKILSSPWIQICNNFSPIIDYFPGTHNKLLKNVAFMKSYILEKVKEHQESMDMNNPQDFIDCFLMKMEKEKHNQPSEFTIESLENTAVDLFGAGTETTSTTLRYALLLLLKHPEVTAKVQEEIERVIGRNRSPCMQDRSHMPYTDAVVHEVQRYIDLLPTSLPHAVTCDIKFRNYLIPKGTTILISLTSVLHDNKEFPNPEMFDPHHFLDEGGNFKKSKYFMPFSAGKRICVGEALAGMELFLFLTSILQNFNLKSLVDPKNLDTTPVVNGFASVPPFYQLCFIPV
The nature of data set [5]: Half life in CD1 mouse at 0.5 mg/kg, iv. It counts as ADME, organism-based. Also on record: dose 0.5 mg/kg, route intravenous. As to conditions: in vivo.
The nature of data set [6]: Clearance in CD1 mouse at 0.5 mg/kg, iv. Type of data set: ADME, organism-based. Also on record: dose 0.5 mg/kg, route intravenous. Particulars: in vivo.
Data set [7] is described as follows: Clearance in Sprague-Dawley rat at 0.7 mg/kg, iv. It counts as ADME, organism-based. Also on record: dose 0.7 mg/kg, route intravenous. Particulars: in vivo.
A short description of data set [8]: Half life in beagle dog at 0.2 mg/kg, iv. Particulars: in vivo. Type of data set: ADME, organism-based, Canis lupus familiaris. Also on record: dose 0.2 mg/kg, route intravenous.
Data set [9] can be described thus: Clearance in beagle dog at 0.2 mg/kg, iv. Particulars: in vivo. Type of data set: ADME, organism-based, Canis lupus familiaris. Also on record: dose 0.2 mg/kg, route intravenous.
Data set [10] is described as follows: Volume of distribution at steady state in CD1 mouse at 0.5 mg/kg, iv. Type of data set: ADME, organism-based. Also on record: dose 0.5 mg/kg, route intravenous. Particulars: in vivo, read-out: Vdss.
The subject of data set [11] is Cynomolgus monkey. As to the kind of experiment: Toxicity in cynomolgus monkey assessed as elevation of change in clinical parameters at 10 to 30 mg/kg/day, po qd by 21-day multiple-dose toxicity study relative to control. As to conditions: in vivo. Type of data set: organism-based, Macaca fascicularis. Also on record: route oral. The method, boiled down: as §1
A short description of data set [12]: AUC in C57BL/6J mouse at 0.3 mg/kg, po. Type of data set: ADME, organism-based. Also on record: dose 0.3 mg/kg, route oral. As to conditions: plasma.
The next data set addresses T1, Cytochrome P450 1A2 (Homo sapiens, UniProt P05177).
T1 sequence (P05177 whole entry): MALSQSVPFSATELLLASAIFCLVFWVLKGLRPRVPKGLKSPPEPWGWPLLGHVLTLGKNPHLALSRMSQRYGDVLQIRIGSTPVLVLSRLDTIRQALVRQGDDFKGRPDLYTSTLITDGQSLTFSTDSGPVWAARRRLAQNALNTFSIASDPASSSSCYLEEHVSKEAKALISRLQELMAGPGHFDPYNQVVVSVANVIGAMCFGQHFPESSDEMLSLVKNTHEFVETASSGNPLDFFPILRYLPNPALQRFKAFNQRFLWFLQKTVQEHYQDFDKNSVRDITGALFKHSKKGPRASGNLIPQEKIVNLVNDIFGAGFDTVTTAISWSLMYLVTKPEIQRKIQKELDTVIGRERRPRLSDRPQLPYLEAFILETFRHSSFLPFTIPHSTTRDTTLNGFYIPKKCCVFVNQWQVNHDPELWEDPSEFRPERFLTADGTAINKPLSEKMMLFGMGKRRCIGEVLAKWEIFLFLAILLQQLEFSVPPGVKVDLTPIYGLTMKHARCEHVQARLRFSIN
Description: Inhibition of CYP1A2 (unknown origin) at 10 uM. Type of data set: ADME.

Data set [13] can be described thus: AUC in Sprague-Dawley rat at 2 mg/kg, po. It counts as ADME, organism-based. Also on record: dose 2 mg/kg, route oral. As to conditions: plasma.
The nature of data set [14]: AUC in Sprague-Dawley rat at 30 mg/kg, po. As to conditions: plasma. It counts as ADME, organism-based. Also on record: dose 30 mg/kg, route oral.
Data set [15] in a line: Half life in rhesus monkey at 0.2 mg/kg, iv. As to conditions: in vivo. It counts as ADME, organism-based, Macaca mulatta. Also on record: dose 0.2 mg/kg, route intravenous.
Data set [16] concerns the target T2, Sterol O-acyltransferase 2 (Homo sapiens) (UniProt O75908).
T2 sequence (whole entry): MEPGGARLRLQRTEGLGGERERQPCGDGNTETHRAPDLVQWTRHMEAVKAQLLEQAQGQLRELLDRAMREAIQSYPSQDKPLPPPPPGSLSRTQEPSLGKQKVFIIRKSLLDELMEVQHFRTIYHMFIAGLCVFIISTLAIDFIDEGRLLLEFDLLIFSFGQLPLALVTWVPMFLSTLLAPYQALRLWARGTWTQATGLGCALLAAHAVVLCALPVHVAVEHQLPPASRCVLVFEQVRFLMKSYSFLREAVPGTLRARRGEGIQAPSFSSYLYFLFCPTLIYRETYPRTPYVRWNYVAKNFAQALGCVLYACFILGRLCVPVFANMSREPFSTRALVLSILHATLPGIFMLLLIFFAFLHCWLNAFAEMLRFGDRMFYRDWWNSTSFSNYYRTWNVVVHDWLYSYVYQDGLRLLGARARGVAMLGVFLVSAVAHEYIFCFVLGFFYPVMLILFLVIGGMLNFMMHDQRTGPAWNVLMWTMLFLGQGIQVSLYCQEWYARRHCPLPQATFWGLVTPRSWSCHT
Description: Inhibition of human full-length flag-tagged ACAT2 expressed in baculovirus infected insect cells using [14C]palmitoyl CoA as substrate up to 10 uM after 10 mins by scintillation counting.

The species entered for data set [17] is Mus musculus. As to the kind of experiment: Inhibition of mouse liver microsomal GPAT up to 10 uM by TLC technique in presence of glycerol-3-phosphate and [14C] palmitoyl CoA. A general note: Microsomes from liver hold many membrane-bound enzymes, among them those of drug oxidation.
Data set [18] concerns Rattus norvegicus. As to the kind of experiment: Toxicity in Sprague-Dawley rat assessed as sebaceous gland atrophy at 100 mg/kg, po by 14-day multiple-dose toxicity study. It counts as organism-based. Also on record: dose 100 mg/kg, route oral. Particulars: in vivo. The gist of the method: (§2)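 Sprague−Dawley rats were dosed po once daily for 14 days. Clinical and histopathological findings were assessed, and plasma AUC was recorded for each dose.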

Data set [19] is described as follows: Drug metabolism in cynomolgus monkey liver S9 fraction assessed as 2-hydroxy compound formation by MS/MS analysis. Type of data set: ADME, subcellular, Macaca fascicularis.
The nature of data set [20]: AUC in CD1 mouse at 2 mg/kg, po. Type of data set: ADME, organism-based. Particulars: plasma. Also on record: dose 2 mg/kg, route oral.
The test system of data set [21] is Rattus norvegicus. Description: Toxicity in Sprague-Dawley rat assessed as change in clinical parameters at 30 mg/kg, po by 14-day multiple-dose toxicity study. Also on record: dose 30 mg/kg, route oral. Particulars: in vivo. Type of data set: organism-based. The gist of the method: as §2
Data set [22] can be described thus: Volume of distribution at steady state in Sprague-Dawley rat at 1 mg/kg, iv. It counts as ADME, organism-based. Also on record: dose 1 mg/kg, route intravenous. Particulars: in vivo, read-out: Vdss.
A short description of data set [23]: Oral bioavailability in Sprague-Dawley rat at 2 mg/kg. It counts as ADME, organism-based. As to conditions: in vivo.

Molecules are shown by their SMILES. Activity calls are given as the source filed them.

Cytochrome P450 3A4, sequence (P08684 whole entry): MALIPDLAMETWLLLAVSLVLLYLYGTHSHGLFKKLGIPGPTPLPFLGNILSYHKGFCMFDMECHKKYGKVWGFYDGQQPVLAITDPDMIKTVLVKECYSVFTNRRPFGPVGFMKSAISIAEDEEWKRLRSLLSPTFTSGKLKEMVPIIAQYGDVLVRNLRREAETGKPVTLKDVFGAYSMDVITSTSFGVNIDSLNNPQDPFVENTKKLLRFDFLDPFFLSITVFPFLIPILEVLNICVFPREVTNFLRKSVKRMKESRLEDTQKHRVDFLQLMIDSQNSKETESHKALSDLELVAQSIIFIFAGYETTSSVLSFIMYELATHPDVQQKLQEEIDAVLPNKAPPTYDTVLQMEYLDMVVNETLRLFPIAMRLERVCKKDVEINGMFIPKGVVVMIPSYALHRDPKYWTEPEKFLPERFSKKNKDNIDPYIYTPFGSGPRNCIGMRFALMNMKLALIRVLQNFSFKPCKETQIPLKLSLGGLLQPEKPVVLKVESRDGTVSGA
Cytochrome P450 2D6, sequence (P10635 whole entry): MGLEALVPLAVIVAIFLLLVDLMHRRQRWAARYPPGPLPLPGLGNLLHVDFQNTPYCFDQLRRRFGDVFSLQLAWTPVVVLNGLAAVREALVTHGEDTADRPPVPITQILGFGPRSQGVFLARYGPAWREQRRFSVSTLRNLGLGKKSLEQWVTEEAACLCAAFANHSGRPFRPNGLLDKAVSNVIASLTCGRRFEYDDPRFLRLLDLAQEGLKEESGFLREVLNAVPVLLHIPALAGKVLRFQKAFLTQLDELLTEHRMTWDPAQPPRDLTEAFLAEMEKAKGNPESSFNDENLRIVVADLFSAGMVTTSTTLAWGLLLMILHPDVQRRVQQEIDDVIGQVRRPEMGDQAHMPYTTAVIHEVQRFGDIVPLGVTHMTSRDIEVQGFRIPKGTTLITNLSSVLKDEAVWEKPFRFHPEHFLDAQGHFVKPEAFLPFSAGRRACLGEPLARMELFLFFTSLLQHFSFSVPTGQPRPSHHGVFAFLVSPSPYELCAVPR

For `CC1(C)Oc2nc(C(F)(F)F)nc(N)c2N=C1c1ccc2c(c1)CC[C@]21CC[C@@H](CC(=O)O)CC1`, the “inhibition (INH)” value at Cytochrome P450 2D6, against Cytochrome P450 3A4, against Cytochrome P450 2C9 and at Cytochrome P450 1A2 was “Not Active” throughout. In addition, the clearance – broadly, the rate of elimination divided by the concentration – in data set [1] is 0.333 mL/min/kg; in data set [6], 7.5 mL/min/kg; in [7], 3.5 mL/min/kg; in [9], 2.33 mL/min/kg. Moreover, the Activity result in the data set on Cynomolgus monkey [2] was “Non-toxic”; in the data set with Mus musculus [4], “Dose-dependent effect”; in the data set with Cynomolgus monkey [11], “Non-toxic”. The results for the Vd in data set [3] and in [10] were 1.1 L/kg and 2.8 L/kg, respectively. The half-life (commonly the time needed for the level to fall by half in the phase considered) in [5] is 264 min; in data set [8], 66 min. Also, the area under the curve (AUC) (in general, the area under the concentration-time curve, a measure of exposure) in [12] was found to be 0.65 µM·h.
In the case of `CC1(C)Oc2ncnc(N)c2N=C1c1ccc([C@H]2CC[C@H](CC(=O)O)CC2)cc1`, the “inhibition (INH)” value at Cytochrome P450 2D6, on Cytochrome P450 3A4, on Cytochrome P450 2C9 and against Cytochrome P450 1A2 was “Not Active” in each case. For the same molecule, the area under the curve (AUC) was determined as 1010 ng·h/mL in data set [13], 913 µM·h in data set [14], 6690 ng·h/mL in data set [20] and 2.6 µM·h in [12]. The half-life in data set [5] is 282 min; in [15], 108 min. For the same molecule, the inhibition entry (in [16]; in the data set listed under Mus musculus [17]) was “inactive” in each case. For the same molecule, the Activity entry in the data set with Rattus norvegicus [18] was “Toxic”; in the data set with Rattus norvegicus [21], “Non-toxic”. Moreover, in data set [6], the clearance was 1.83 mL/min/kg. In addition, in data set [19], the Drug metabolism result is listed as “metabolite_detected”. In addition, the Vd was found to be 0.79 L/kg in data set [10] and 1.65 L/kg in [22]. For the same molecule, in data set [23], the bioavailability (usually dose-corrected exposure relative to a reference, in per cent) stood at 30%.
